From ChEMBL document CHEMBL4196208, “Antiproliferative Sesquiterpenoids from Ligularia rumicifolia with Diverse Skeletons” (J Nat Prod, 2018)
pIC50: −log10 of the molar value. Active and inactive are the calls of the source. No cut-off for these calls is given here.

Tests used:
Type in all cases: functional, cell-based
A549 = experiment: Antiproliferative activity against human A549 cells after 72 hrs by MTT assay; conditions: for pIC50: A549, 72 h
Method in brief: (§1)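 Human tumour lines HGC-27 (stomach), A-549 (lung), HeLa (cervical) and MV4-11 (leukemia) tested in a standard MTT assay, with taxol as positive control. Each assay repeated more than three times. IC50 calculated by the Reed and Muench method, reported as mean ± SD.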

HGC-27 = experiment: Antiproliferative activity against human HGC27 cells after 72 hrs by MTT assay; conditions: for pIC50: HGC-27, 72 h; method in brief: as §1
HeLa = experiment: Antiproliferative activity against human HeLa cells after 72 hrs by MTT assay; method in brief: as §1
MV4-11 = experiment: Antiproliferative activity against human MV411 cells after 72 hrs by MTT assay; conditions: for pIC50: MV4-11, 72 h; method in brief: as §1

pIC50 (A549) | pIC50 (HeLa) | pIC50 (MV4-11) | SMILES | Activity (A549) | Activity (HGC-27) | Activity (HeLa) | Activity (MV4-11) | pIC50 (HGC-27)
 |  |  | C=C1[C@H]2[C@@H](/C(=C\C)C(=O)[C@H]2OC(=O)C(C)CC)[C@H]([C@@]2(C)CO2)[C@@H](OC(=O)/C(C)=C\C)[C@H]1OC(=O)/C=C(\C)CC (some centres not stated) | inactive | inactive | inactive | inactive | 
5.01 | 5.20 | 5.54 | C=C(C(CC=C(C)C)OC(=O)/C(C)=C\C)[C@@H]1C(=O)C(OC(C)=O)=C(C)[C@H](O)[C@H]1OC(=O)/C(C)=C\C (some centres not stated) |  |  |  |  | 5.66
 |  |  | C=C(C(CC=C(C)C)OC(=O)/C(C)=C\C)[C@@H]1[C@@H](O)[C@@H](OC(=O)/C(C)=C/C)[C@](C)(O)C(=O)[C@H]1OC(C)=O (some centres not stated) | inactive | inactive | inactive | inactive | 
 |  |  | C=C(C(CC=C(C)C)OC(=O)/C(C)=C\C)[C@@H]1C[C@H](O)[C@](C)(OC)C(=O)[C@H]1OC(C)=O (some centres not stated) | inactive | inactive | inactive | inactive | 
 |  |  | C=C(C(CC=C(C)C)OC(=O)/C(C)=C\C)[C@@H]1[C@H](OC(=O)/C(C)=C\C)[C@@H]2O[C@]2(C)C(=O)[C@H]1OC(C)=O (some centres not stated) | inactive | inactive | inactive | inactive | 
 |  |  | C=C1[C@H]2[C@@H](/C(=C/C)C(=O)[C@H]2OC(=O)C(C)CC)[C@H]([C@@]2(C)CO2)[C@@H](OC(=O)C(C)CC)[C@H]1OC(=O)/C=C(\C)CC (some centres not stated) | inactive | inactive | inactive | inactive | 
4.87 | 5.24 | 5.60 | C=C(C)[C@@H]1C[C@@]2(C)C(=CC1=O)[C@H](O)C[C@@H](OC(=O)/C(C)=C\C)[C@@H]2C |  |  |  |  | 5.14
 |  |  | C=C(C(CC=C(C)C)OC(=O)/C(C)=C\C)[C@@H]1C[C@@H]2O[C@]2(C)C(=O)[C@@H]1OC(C)=O (some centres not stated) | inactive | inactive | inactive | inactive | 
4.90 | 5.08 | 5.05 | C=C1[C@@H]2[C@H](OC(=O)C(C)CC)[C@H](OC(C)=O)[C@H]([C@@H](C)OC(=O)C[C@@H](C)O)[C@H]2[C@H]([C@@]2(C)CO2)[C@@H](OC(=O)/C(C)=C\C)[C@H]1OC(=O)/C=C(\C)CC (some centres not stated) |  |  |  |  | 5.21
 |  |  | C=C(C(CC=C(C)C)OC(=O)/C(C)=C\C)[C@H]1C[C@@H](O)C(C)=C(OC(C)=O)C1=O (some centres not stated) | inactive | inactive | inactive | inactive | 
5.20 | 5.62 | 6.30 | C=C(C)[C@@H]1C[C@@]2(C)C(=CC1=O)[C@@H](O)C[C@@H](OC(=O)/C(C)=C\C)[C@@H]2C |  |  |  |  | 5.68
 |  |  | C/C=C(/C)C(=O)O[C@@H]1CCC2=CC(=O)[C@H]([C@]3(C)CO3)C[C@]2(C)[C@H]1C | inactive | inactive | inactive | inactive | 
 |  |  | C=C(C(CC=C(C)C)OC(=O)/C(C)=C\C)[C@@H]1[C@@H](O)[C@@H](OC(=O)/C(C)=C\C)[C@](C)(O)C(=O)[C@H]1OC(C)=O (some centres not stated) | inactive | inactive | inactive | inactive | 
 |  |  | C/C=C(/C)C(=O)OC1=C(C)[C@H](O)C/C(=C(/C)C(CC=C(C)C)OC(=O)/C(C)=C\C)C1=O (some centres not stated) | inactive | inactive | inactive | inactive | 
 |  |  | C/C=C(/C)C(=O)OC(CC=C(C)C)/C(C)=C1\C[C@@H](O)C(C)=C(OC(C)=O)C1=O (some centres not stated) | inactive | inactive | inactive | inactive | 
 |  |  | C=C1[C@H]2[C@H]([C@H]([C@@]3(C)CO3)[C@@H](OC(=O)/C(C)=C\C)[C@H]1OC(=O)/C=C(\C)CC)[C@@H](CC)C(=O)[C@H]2OC(=O)C(C)CC (some centres not stated) | inactive | inactive | inactive | inactive | 
7.29 | 7.34 | 7.77 | CC(=O)O[C@H]1C(=O)[C@@]2(C)[C@H]([C@H](OC(=O)c3ccccc3)[C@]3(O)C[C@H](OC(=O)[C@H](O)[C@@H](NC(=O)c4ccccc4)c4ccccc4)C(C)=C1C3(C)C)[C@]1(OC(C)=O)CO[C@@H]1C[C@@H]2O [PACLITAXEL] |  |  |  |  | 7.55
 |  |  | C=C(C)[C@@H]1C[C@@]2(C)C(=CC1=O)CC[C@@H](OC(=O)C=C(C)C)[C@@H]2C | inactive | inactive | inactive | inactive | 
 |  |  | C=C(C(CC=C(C)C)OC(=O)/C(C)=C\C)[C@@H]1[C@@H](O)[C@@H]2O[C@]2(C)C(=O)[C@H]1OC(C)=O (some centres not stated) | inactive | inactive | inactive | inactive | 

pIC50 (A549) | pIC50 (HeLa) | pIC50 (MV4-11) | SMILES | Activity (A549) | Activity (HGC-27) | Activity (HeLa) | Activity (MV4-11) | pIC50 (HGC-27)
 |  |  | C=C1[C@H]2[C@@H](/C(=C/C)C(=O)[C@H]2OC(=O)C(C)CC)[C@H]([C@@]2(C)CO2)[C@@H](OC(=O)/C(C)=C\C)[C@H]1OC(=O)/C=C(\C)CC (some centres not stated) | inactive | inactive | inactive | inactive | 
 |  |  | C=C1CO[C@H]2C[C@@H]1Cc1c2ccc(O)c1C | inactive | inactive | inactive | inactive | 
 |  |  | C=C(C(CC=C(C)C)OC(=O)/C(C)=C\C)[C@@H]1C[C@H](Cl)[C@](C)(O)C(=O)[C@H]1OC(C)=O (some centres not stated) | inactive | inactive | inactive | inactive | 
 |  |  | C=C(C(CC=C(C)C)OC(=O)/C(C)=C\C)[C@@H]1C[C@H](O)[C@](C)(OC)C(=O)[C@H]1OC(=O)/C(C)=C\C (some centres not stated) | inactive | inactive | inactive | inactive | 
 |  |  | C=C1[C@H]2[C@@H](/C(=C\C)C(=O)[C@H]2OC(=O)C(C)CC)[C@H]([C@@]2(C)CO2)[C@@H](OC(=O)C(C)CC)[C@H]1OC(=O)/C=C(\C)CC (some centres not stated) | inactive | inactive | inactive | inactive | 
 |  |  | C/C=C(/C)C(=O)O[C@@H]1CCC2=CC(=O)[C@@H]([C@@]3(C)CO3)C[C@]2(C)[C@H]1C | inactive | inactive | inactive | inactive | 
 |  |  | C=C(C)[C@@H]1CCc2ccc(O)c(C)c2C1 | inactive | inactive | inactive | inactive | 
 |  |  | C=C1[C@H]2[C@@H]([C@@H]([C@@H](C)OC)C(=O)[C@H]2OC(=O)C(C)CC)[C@H]([C@@]2(C)CO2)[C@@H](OC(=O)C(C)CC)[C@H]1OC(=O)/C=C(\C)CC (some centres not stated) | inactive | inactive | inactive | inactive | 
 |  |  | C=C(c1ccc(C)c(O)c1O)C(CC=C(C)C)OC(=O)/C(C)=C\C (configuration not stated) | inactive | inactive | inactive | inactive | 
 |  |  | C=C(C)[C@@H]1C[C@@]2(C)C(=CC1=O)CC[C@@H](OC(=O)/C(C)=C/C)[C@@H]2C | inactive | inactive | inactive | inactive | 
 |  |  | C=C1[C@H]2[C@@H](/C(=C/C)C(=O)[C@H]2OC(=O)C(C)CC)[C@H]([C@@]2(C)CO2)[C@@H](OC(=O)CC(C)CC)[C@H]1OC(=O)/C=C(\C)CC (some centres not stated) | inactive | inactive | inactive | inactive | 
 |  |  | C=C1[C@@H]2[C@H](OC(=O)C(C)CC)[C@H](OC(C)=O)[C@H]([C@@H](C)OC(=O)C[C@@H](C)O)[C@H]2[C@H]([C@@]2(C)CO2)[C@@H](OC(=O)CC(C)CC)[C@H]1OC(=O)/C=C(\C)CC (some centres not stated) | inactive | inactive | inactive | inactive | 
 |  |  | C=C(C)[C@@H]1C[C@@]2(C)C(=CC1=O)CC[C@@H](O)[C@@H]2C | inactive | inactive | inactive | inactive | 
 |  |  | C=C1[C@H]2[C@@H](/C(=C\C)C(=O)[C@H]2OC(=O)C(C)CC)[C@H]([C@@]2(C)CO2)[C@@H](OC(=O)CC(C)CC)[C@H]1OC(=O)/C=C(\C)CC (some centres not stated) | inactive | inactive | inactive | inactive | 
5.01 | 5.18 | 5.12 | C=C(C)[C@@H]1C[C@@]2(C)C(=CC1=O)CC[C@@H](OC(=O)CC(C)C)[C@@H]2C |  |  |  |  | 5.28
 |  |  | C=C1[C@H]2[C@@H]([C@@H]([C@@H](C)OC)C(=O)[C@H]2OC(=O)C(C)CC)[C@H]([C@@]2(C)CO2)[C@@H](OC(=O)/C(C)=C\C)[C@H]1OC(=O)/C=C(\C)CC (some centres not stated) | inactive | inactive | inactive | inactive | 
5.18 | 5.48 | 5.96 | C=C(C)[C@@H]1C[C@@]2(C)C(=CC1=O)CC[C@@H](OC(=O)CC(C)CC)[C@@H]2C (some centres not stated) |  |  |  |  | 5.44
 |  |  | C=C(C)[C@@H]1C[C@@]2(C)C(=CC1=O)CC[C@@H](OC(=O)/C(C)=C\C)[C@@H]2C | inactive | inactive | inactive | inactive | 
 |  |  | C=C(C(/C=C/C(C)(C)O)OC(=O)/C(C)=C\C)[C@@H]1[C@H](OC(=O)/C(C)=C\C)[C@@H]2O[C@]2(C)C(=O)[C@H]1OC(C)=O (some centres not stated) | inactive | inactive | inactive | inactive | 
